{"data": "Experimental data gathered from unrelated publications", "target": "Tau-tubulin kinase 1 (TTBK1, Homo sapiens, UniProt Q5TCY1)", "effect on": "enzyme activity", "action": "inhibitor", "note": "Compare with care: the assays were run in different laboratories."}
{"Compound": "CN1CC(Oc2cnc(C#N)cc2-c2ccn3nc(NC(=O)C4CC4)cc3c2)C1", "tested at": "1 µM", "quantity": "inhibition", "result": "1%"}
{"Compound": "O=C(Nc1cnn(-c2csc(C(=O)NC3COC3)c2)c1)Nc1c(F)cccc1Cl", "tested at": "5 µM", "quantity": "remaining activity", "result": "82.3%"}
{"Compound": "COc1cc(Nc2cnc(C#N)c(O[C@H](C)CN(C)C)n2)ncc1-c1cnn(C)c1", "technique": "radiometric", "tested at": "1 µM", "quantity": "remaining activity", "result": "98%"}
{"Compound": "Cc1ccc(C(=O)NCc2ccsc2)cc1C#Cc1cn(C(C)C)c2ncnc(N)c12", "tested at": "1 µM", "quantity": "activity vs control", "result": "104%"}
{"Compound": "Cc1sc(C(=O)NC2COC2)cc1-n1cc(NC(=O)Nc2c(F)cccc2Cl)cn1", "tested at": "10 µM", "quantity": "remaining activity", "result": "113%"}
{"Compound": "COc1cc(Cl)c(C(=O)N[C@@H](CN[C@H]2CC[C@@H](N)CC2)Cc2ccc(C#N)cc2)cc1-c1ccc(CN[C@H](C)c2ccc(C)cc2)o1", "tested at": "1 µM", "quantity": "remaining activity", "result": "99%"}
{"Compound": "CC(C)(O)[C@H]1CC[C@H](Nc2ccc3ncc(-c4cccc(C(F)(F)F)c4)n3n2)CC1", "tested at": "1 µM", "quantity": "remaining activity", "result": "95.8%"}
{"Compound": "COc1cc(/C=C/C(=O)CC(=O)/C=C/c2ccc(O)c(OC)c2)ccc1O", "tested at": "1 µM", "quantity": "activity vs control", "result": "102%"}
